Compounds with a hit are over-represented: about 2.6% of the library has one in this group of screens.
NR2E3 ag-1 – inhibitors of NR2E3-RetCOR corepressor binding, primary screen, NR2E3 agonist project, biochemical, TR-FRET, GST-NR2E3, biotin-RetCOR | Photoreceptor-specific nuclear receptor (Homo sapiens), Q9Y5X4 | 1536-well | inhibition of corepressor binding, % at 4.78 µM | 320,000 compounds, 0.12% hits;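 active = percent inhibition above the cutoff of mean plus 3 SD of all tested compounds, set per screening campaign, cut at about 20% in these data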;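 also: 0% = DMSO wells and 100% = biotin wells as full block of FRET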
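Test system: GST-NR2E3 and biotin-RetCOR proteins | Quantity: 1.35 nM GST-tagged NR2E3 final | Medium: Tris pH 7.5 | Also added: 7 nM biotin-RetCOR | Dosing: Compound at 4.8 µM, single dose | Timing: 5 h at 4 °C | Detection: Time-resolved FRET | Read-out basis: Percent inhibition | Benchmarks: Biotin wells as high control, 0.6% DMSO wells as low control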
PG9 binder – binders of HIV-1 gp120 antibody PG9, primary screen, biochemical, TR-FRET | HIV-1 gp120 / PG9 antibody interaction | TR-FRET gp120-PG9 antibody binding | inhibition, % at 6.7 µM | 360,000 compounds, 0.43% hits | AID 624416, 2012; in the data active = inhibition above about 8.5%
NR2E3 ag-2 – NR2E3 agonists in two-hybrid cells, primary screen, cell-based, luminescence, CHO-S, Gal4-NCOR/VP16-NR2E3. luciferase. AID 602229, 2012. 360,000 compounds, 0.35% hits. inhibition of corepressor binding, % at 3.98 µM;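 active = inhibition above the mean of all tested compounds plus 3 SD, cut at about 70% in these data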;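 also: 0% = DMSO with NR2E3 transfected cells and 100% = cells lacking NR2E3 construct; higher means lower luciferase signal from less NR2E3 corepressor binding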
NR1D1 modulator – modulators of Rev-erb alpha DNA binding, primary screen, biochemical, FITC-DNA, fluorescence polarization, uHTS. activity, % at 10 µM. 370,000 compounds, 0.79% hits. AID 1259318, 2017. Rev-erbα–FITC-DNA binding, 90 min;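 active = activity above about 14%, limit read from the data; passing the limit was not always enough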;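 also: 0% = DMSO wells with 35 nM protein and 100% = DMSO wells with 750 nM protein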
Target sequence (P20393 whole entry, looked up): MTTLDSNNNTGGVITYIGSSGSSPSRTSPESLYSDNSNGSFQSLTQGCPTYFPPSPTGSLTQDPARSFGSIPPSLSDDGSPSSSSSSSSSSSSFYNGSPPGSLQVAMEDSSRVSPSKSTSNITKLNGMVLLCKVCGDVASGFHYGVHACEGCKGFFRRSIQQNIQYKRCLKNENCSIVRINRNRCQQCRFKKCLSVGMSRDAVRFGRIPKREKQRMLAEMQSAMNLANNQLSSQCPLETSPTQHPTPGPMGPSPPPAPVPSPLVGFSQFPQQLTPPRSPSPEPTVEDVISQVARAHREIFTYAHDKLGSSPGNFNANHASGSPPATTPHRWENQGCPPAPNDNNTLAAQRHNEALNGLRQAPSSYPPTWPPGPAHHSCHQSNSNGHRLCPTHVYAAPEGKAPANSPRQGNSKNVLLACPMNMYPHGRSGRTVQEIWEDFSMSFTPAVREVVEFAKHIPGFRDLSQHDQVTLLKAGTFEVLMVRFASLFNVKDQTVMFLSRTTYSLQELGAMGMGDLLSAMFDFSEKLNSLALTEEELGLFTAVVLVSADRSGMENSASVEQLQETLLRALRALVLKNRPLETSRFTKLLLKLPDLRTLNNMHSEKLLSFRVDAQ
rCAG RNA binder – binders of r(CAG) RNA repeats, primary screen, biochemical, fluorescence; r(CAG) RNA repeat, TO-PRO-1 dye displacement fluorescence; AID 651821, 2012; inhibition, % at 3 µM; 370,000 compounds, 1.3% hits;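 active = inhibition above the plate cutoff, the mean of all test compounds on that plate plus 3 SD, cut at about 35% in these data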;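 also: 0% = DMSO alone and 100% = 100 µM mitoxantrone as full dye displacement; higher means more dye released from RNA so lower well fluorescence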
NR2E3 ag conf – NR2E3 agonist confirmation in cells, cell-based, luminescence, CHO-S two-hybrid; shares compounds with NR2E3 ag-2; CHO-S mammalian two-hybrid NR2E3-NCOR, luciferase luminescence; inhibition, % at 3.98 µM; 2,300 compounds, 51% hits; AID 624378, 2012;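 active = average inhibition above a cutoff equal to the mean inhibition of all tested compounds plus one SD, cut at about 70% in these data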;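 also: 0% = DMSO in NR2E3 cells and 100% = DMSO in cells lacking NR2E3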
GAL4-VP16 luc – GAL4-VP16 reporter modulators, confirmation, counter-screen for NR2E3 agonist project, cell-based, luminescence, CHO-S, high throughput; AID 624379, 2012; CHO-S GAL4-VP16 luciferase reporter; inhibition, % at 3.98 µM; shares compounds with NR2E3 ag-2; 2,300 compounds, 29% hits;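 active = mean inhibition above a cutoff equal to the average over all tested compounds plus one standard deviation, cut at about 70% in these data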;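 also: luciferase from a UAS reporter driven by GAL4-VP16 transactivation; 0% = DMSO with VP16-transfected cells and 100% = DMSO with cells lacking VP16; higher means less reporter light so more repression of VP16 activity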
Active calls of the source: *; . = no result given.

SMILES | NR2E3 ag-1 | PG9 binder | NR2E3 ag-2 | NR1D1 modulator | rCAG RNA binder | NR2E3 ag conf | GAL4-VP16 luc
CC(=O)N1CCCc2ccc(NS(=O)(=O)c3ccc(C)c(C)c3)cc21 | -1.1 | -2.8 | 66.5 | -0.5 | 0.2 | 59.8 | 48.4
COC(=O)C12OCC34C(CC5C(C)=C(O)C(=O)CC5(C)C3C(O)C1O)OC(=O)C(OC(=O)C=C(C)C)C24 (stereo not given) | . | -0.8 | 103.4* | 2.1 | -1.3 | 99.5* | 98.4*
COc1ccc(/C(C)=N/NC(=S)NCc2ccco2)cc1 | -1.3 | -1.0 | 47.5 | 4.5 | 4.2 | 3.6 | -9.8
Nc1[nH]c(C(=O)c2ccc(Cl)cc2)c(-c2ccc(Br)cc2)c1C(=O)NCc1ccc(Cl)cc1Cl | . | -1.1 | . | 0.5 | 8.3 | . | .
CCc1nnc(NC(=O)c2ccc(S(=O)(=O)N(CC(C)C)CC(C)C)cc2)o1 | -1.3 | 0.4 | 103.1* | -1.5 | 28.9 | 99.3* | 39.5
COc1ccc(C2C(C(=O)c3cccs3)=C(O)C(=O)N2c2nnc(C)s2)cc1OC (stereo not given) | 4.2 | . | -14.2 | . | . | . | .
CCc1nc2ccc(C(=O)NCCCn3ccnc3)cn2c1N(C)Cc1cccs1 | . | 1.5 | -30.2 | -0.4 | -2.7 | . | .
CC(C)(C)c1ccc(C(=O)NCCC(=O)NNC(=O)COc2ccccc2F)cc1 | . | -0.6 | -39.2 | 5.0 | 0.7 | . | .
Fc1ccccc1-c1nc(-c2ccc(Br)o2)no1 | 0.1 | -0.5 | -167.0 | 1.0 | 0.6 | . | .
C#CCN(C[C@H]1[C@H](OC(=O)Nc2c(C)noc2C)[C@H](OC(=O)Nc2c(C)noc2C)CN(C(=O)OC(C)C)N1C(=O)OC(C)C)S(=O)(=O)c1ccc(C)cc1 | . | -2.8 | . | -4.7 | 6.5 | . | .
Cc1cc(N2CCC(C)CC2)nc(-n2nc(C)cc2C)n1 | 2.3 | -1.6 | 94.0* | 1.4 | -6.4 | -2.2 | 10.8
Cc1ccc(C(=O)Nc2cccc([N+](=O)[O-])c2)cc1S(=O)(=O)Nc1cccc(C(=O)O)c1 | 5.7 | -1.2 | 2.0 | 2.7 | 34.3 | . | .
CCOC(=O)Cn1c(=O)c(-c2cc(Br)ccc2N)nc2ccccc21 | 0.6 | -3.5 | 75.6* | 12.9 | 0.2 | 80.1* | 68.1
Cc1ccc2nc(C)c(CN3CCN(c4ccc([N+](=O)[O-])cc4Cl)CC3)n2c1 | 1.3 | -1.2 | 104.2* | 10.0 | -1.9 | 95.2* | 84.2*
C#C[C@]1(O)CCC2C3CCC4=CC(=O)CC[C@@H]4C3CC[C@@]21CC (stereo not given in full) | . | . | . | -3.1 | . | . | .
CC(C)N(C)c1ncnc2c1ncn2[C@H]1CN(Cc2ccc(-c3ccccc3)cc2)C[C@@H](CO)O1 | . | 0.6 | 55.3 | -1.0 | 4.8 | 31.2 | 26.2
CN(C)C(=S)N=c1ssc(=S)n1Cc1ccccc1 | . | 0.2 | 90.4* | 4.3 | 2.6 | -24.1 | -56.2
CN(C)c1ncnc2c1nnn2C1OC(CO)C(O)C1O (stereo not given) | . | -0.7 | 88.8* | -2.9 | 0.6 | -8.7 | 60.8
Cc1ccc(SC2=C(N(C)C)C(=O)c3ccccc3C2=O)cc1 | . | -3.1 | 6.5 | 4.3 | 5.9 | . | .
Cc1sc2ncnc(NCC(O)c3ccc([N+](=O)[O-])cc3)c2c1C (stereo not given) | 7.4 | -0.4 | 105.0* | -0.7 | 3.9 | 94.6* | 76.4*
COc1ccc(/C(C)=N/NC(=O)CNC(=O)c2ccco2)cc1 | 0.5 | -1.9 | 3.2 | 6.3 | 0.4 | . | .
CSc1nc(N)nc2c1ncn2CC(=O)NCc1ccc2[nH]ccc2c1 | . | 0.2 | -10.7 | -0.9 | 6.2 | . | .
CC(=O)Nc1ccc(S(=O)(=O)Nc2ccc3c(c2)CCC3)cc1 | 4.4 | -1.0 | 51.3 | -1.0 | 3.9 | 21.9 | 28.6
Cc1nn(Cc2ccc(C(=O)Nc3nccs3)cc2)c(C)c1Cl | 3.0 | 0.1 | 68.3 | -5.6 | -3.4 | 62.6 | 42.6
Cc1sc(NC(=O)c2cccc(N3C(=O)CCC3=O)c2)nc1-c1ccccc1 | -1.1 | 0.2 | -10.2 | -3.3 | 8.8 | . | .
SMILES | NR2E3 ag-1 | PG9 binder | NR2E3 ag-2 | NR1D1 modulator | rCAG RNA binder | NR2E3 ag conf | GAL4-VP16 luc
CCOC(=O)C(=O)NNc1ccc(Cl)cc1 | 1.8 | -0.1 | 60.3 | 6.9 | -0.7 | 36.8 | -18.4
CCOc1cc(CNc2ccc3c(c2)OCCO3)cc(Br)c1OCC | 1.4 | -0.1 | 57.5 | -5.0 | -0.2 | -6.2 | -9.2
O=C(c1cccc(S(=O)(=O)Nc2ccccc2Cl)c1)N1CCCCCC1 | -3.2 | -0.5 | -7.0 | -1.3 | 10.0 | . | .
COc1ccc(CCN(C)C(=O)c2cccc(S(=O)(=O)N3CCN(c4ccc(F)cc4)CC3)c2)cc1OC | . | -0.8 | 61.0 | 5.2 | 2.8 | 61.0 | 47.0
COc1ccccc1CNc1nc(NCc2ccccc2OC)c2sccc2n1 | . | 0.5 | 75.1* | 7.0 | 3.6 | 75.0* | 57.3
CSC1SCC2C(=O)N(C)C(C(C)C)C(=O)OCC(NC(=O)c3cnc4ccccc4n3)C(=O)NC(C)C(=O)N(C)C1C(=O)N(C)C(C(C)C)C(=O)OCC(NC(=O)c1cnc3ccccc3n1)C(=O)NC(C)C(=O)N2C (stereo not given) | . | 0.4 | 102.8* | 2.1 | 28.2 | 98.3* | 94.9*
O=C1NC[C@H](CCCCN2C[C@H](Cc3ccc(O)cc3)N(CCc3ccccc3)C(=O)C2=O)N(Cc2ccccc2)C1=O | . | 0.7 | -1.8 | 4.3 | 4.9 | . | .
CCOC(=O)C1(Cc2ccccc2)CCN(Cc2ccccc2OC)CC1 | . | . | . | 5.4 | -1.4 | . | .
Cc1cnc(C=NNC(N)=S)c2cccc(N)c12 | . | -5.5 | 18.8 | -24.0 | 7.9 | . | .
CCOc1ccc(S(=O)(=O)Nc2ccc3c(c2)n(C)c(=O)n3C)cc1 | 3.1 | -0.3 | 73.9* | 1.9 | 0.7 | 62.2 | 59.1
Cc1cccc(NC(=O)n2ccc3ccc(-c4ccc5cc[nH]c5c4)cc32)c1 | . | . | . | -3.4 | 31.5 | . | .
O=C1NC(=S)SC1=Cc1ccccc1Cl | . | -0.3 | 66.9 | 5.6 | 17.3 | 79.0* | 73.0*
OC[C@@H]1CN(Cc2cccc3ccccc23)C[C@H](n2cnc3c(NCc4ccco4)ncnc32)O1 | . | -0.7 | 52.7 | -7.7 | 7.8 | 6.2 | 8.0
CC1=NN(C(N)=S)C(=O)C1N=Nc1c(C)cc(C)cc1C (stereo not given) | -0.8 | -0.7 | 72.7* | -5.0 | 5.1 | -21.1 | -60.7
CCCCCCCCCCC(=O)NNC(=O)c1c(O)c2ccccc2n(CC)c1=O | -2.4 | . | . | . | . | . | .
O=C(Nc1ccc2c(c1)OCCO2)NC1(C(F)(F)F)Oc2ccccc2O1 | -1.1 | 0.2 | 58.5 | -5.7 | 5.5 | 10.1 | -35.2

Compound activity deposited in PubChem BioAssay by several laboratories.
